High-throughput results deposited in PubChem BioAssay by several laboratories.
Most compounds without a hit are left out; they make up all but 5.5% or so of the library.
STAT3 act-1 – activators of IL-6 induced STAT3 signaling | U3A cells, IL-6 STAT3-luciferase reporter, luminescence; 100% = signal with IL-6 EC80 alone | activation (% of control), % at 5.6 µM | actives 0.91% (n = 190,000);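 active = activation above the screen-wide mean of compound activation plus 3 SD, cut at about 130% in these data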;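 note: 0% = background luminescence of wells with medium and substrate only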
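Assay system – human STAT1-deficient U3A cells with stable STAT3-luciferase reporter · Also added – IL-6 (33 ng/mL) · Schedule – compound 1 h, then IL-6 6 h at 37 °C · Technique – reporter luminescence signal · Evaluation – % activation versus median of IL-6-stimulated wells · Benchmarks – IL-6-only wells as 100% reference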
STAT1 act-1 – activators of IFN-gamma induced STAT1 signaling | NIH 3T3 STAT1-luciferase reporter, luminescence; 100% = IFN-gamma alone, no compound | activation (% of control), % at 5.5 µM | actives 2.6% (n = 200,000) | AID 932;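 active = activation above the screen-wide mean activation plus 3 SD, cut at about 130% in these data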;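 note: raw ratio to IFN-gamma control signal so 100% means no change and 0% no light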
STAT1 inh – reduces IFN-gamma driven STAT1 reporter signal. NIH 3T3 STAT1-luciferase reporter, luminescence. actives 0.35% (n = 200,000). inhibition, % at 5.5 µM. AID 920;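 active = inhibition above a set limit, the mean inhibition across all tested compounds plus 3 SD, cut at about 34% in these data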;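 note: 0% = IFN-gamma with DMSO and 100% = IFN-gamma with 300 µM nifuroxazide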
HSV replic up – increases HSV replication in cells; maximum fold increase; HSV replication augmentation in cells, fold increase; actives 0.005% (n = 220,000); in the data active = maximum fold increase above about 1.5; inconclusive = no clear call, values can overlap the other calls; tested in PC3 cells
Cl transport mod – modulators of human KCC2 chloride dependent transport | Q9H2X9 | KCC2 cells, thallium flux FluoZin-2 fluorescence | B-score of Tl+ flux slope (higher = more flux/activation; lower = inhibition) at 10 µM | actives 2.2% (n = 190,000);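 active = thallium flux slope and its plate-corrected score both differing from the plate sample mean at a set confidence after two filtering rounds, in either direction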;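 note: slope of fluorescence scaled to starting intensity during 10 to 20 s after thallium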
Target sequence (Q9H2X9 whole entry, looked up): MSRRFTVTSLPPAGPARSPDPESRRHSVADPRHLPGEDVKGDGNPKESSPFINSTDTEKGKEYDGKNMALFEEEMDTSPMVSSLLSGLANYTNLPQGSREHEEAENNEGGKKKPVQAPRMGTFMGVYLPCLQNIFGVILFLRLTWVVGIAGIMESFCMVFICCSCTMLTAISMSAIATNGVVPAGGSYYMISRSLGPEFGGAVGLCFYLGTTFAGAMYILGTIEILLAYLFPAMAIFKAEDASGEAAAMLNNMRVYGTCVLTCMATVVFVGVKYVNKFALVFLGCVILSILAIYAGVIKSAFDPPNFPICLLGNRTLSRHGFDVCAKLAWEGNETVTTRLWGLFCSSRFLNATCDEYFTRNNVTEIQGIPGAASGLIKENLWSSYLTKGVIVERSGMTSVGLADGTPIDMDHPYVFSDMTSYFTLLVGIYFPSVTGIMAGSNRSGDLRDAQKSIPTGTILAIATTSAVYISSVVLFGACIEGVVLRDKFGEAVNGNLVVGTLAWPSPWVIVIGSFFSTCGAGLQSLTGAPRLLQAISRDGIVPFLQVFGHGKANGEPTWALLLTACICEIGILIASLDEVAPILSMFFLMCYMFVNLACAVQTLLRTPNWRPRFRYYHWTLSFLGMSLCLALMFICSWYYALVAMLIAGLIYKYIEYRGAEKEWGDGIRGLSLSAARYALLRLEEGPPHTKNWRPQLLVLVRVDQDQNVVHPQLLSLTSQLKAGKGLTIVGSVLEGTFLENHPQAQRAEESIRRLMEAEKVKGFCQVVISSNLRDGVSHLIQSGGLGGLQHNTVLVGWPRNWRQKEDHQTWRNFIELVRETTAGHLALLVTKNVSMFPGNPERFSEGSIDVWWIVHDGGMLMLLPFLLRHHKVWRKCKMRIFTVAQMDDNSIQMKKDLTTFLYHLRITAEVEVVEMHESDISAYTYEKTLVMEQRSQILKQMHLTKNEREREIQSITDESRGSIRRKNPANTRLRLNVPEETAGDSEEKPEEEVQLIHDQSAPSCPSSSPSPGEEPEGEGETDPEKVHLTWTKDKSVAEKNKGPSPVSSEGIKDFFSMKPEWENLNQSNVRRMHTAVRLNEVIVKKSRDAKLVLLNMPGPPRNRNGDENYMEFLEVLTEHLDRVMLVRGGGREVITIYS
STAT3 blocker – inhibitors of IL-6 induced STAT3 signaling | inhibition, % at 5.5 µM | actives 0.89% (n = 190,000) | U3A cells, IL-6 STAT3-luciferase reporter, luminescence; host cell line lacks STAT1 | AID 862;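 active = inhibition above the mean inhibition across all screened compounds plus 3 SD, cut at about 44% in these data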;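 note: 0% = DMSO only wells and 100% = 100 µM nifuroxazide control wells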
STAT3 act-2 – STAT3 activation, confirmation assay; potentiation (% of control), % at 5.7 µM; shares compounds with STAT3 act-1; actives 64% (n = 1,200); U3A STAT3-luciferase reporter, IL-6 potentiation, luminescence; U3A cells lack STAT1; 100 means same as IL-6 alone;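 active = percent activation of the STAT3 luciferase reporter above a set limit taken from the earlier primary screen, cut at about 130% in these data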;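 note: 0% = background signal of medium plus substrate and 100% = median of IL-6 with DMSO wells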
NFkB act 2 – NF-kappaB activation in STAT3 activator counter-screen; shares compounds with STAT3 act-1; human cells, NF-kappaB reporter activation; activation (% of control), % at 5.7 µM; actives 11% (n = 1,200); AID 1309; in the data active = activation above about 120%;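 note: reporter induced by TNF-alpha stimulation; 100% = median of stimulated DMSO wells and 0% = no signal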
STAT1 act-2 – activates STAT1, counter-screen to STAT3 activators. shares compounds with STAT3 act-1. NIH 3T3 STAT1-luciferase reporter, IFN-gamma, luminescence. activation (% of control), % at 5.7 µM. actives 13% (n = 1,200). AID 1318;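 active = activation above the solvent-only control well mean plus 3 SD, set per screening run, cut at about 120% in these data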;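 note: 100% = IFN-gamma with DMSO median signal so 100% means no change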
The depositor's hits bear a star; i = inactive; ? = inconclusive; . = no result given.

SMILES	STAT3 act-1	STAT1 act-1	STAT1 inh	HSV replic up	Cl transport mod	STAT3 blocker	STAT3 act-2	NFkB act 2	STAT1 act-2
O=S(=O)(Nc1nc(-c2sccc2Cl)cs1)c1cc(Cl)ccc1Cl	132	95	5	i	.	-32	.	.	.
CCC1=Nc2cc(C(=O)NCc3ccco3)ccc2Sc2ccc(C)cc21	145*	96	4	i	-0.4	-58	120	154*	118
O=S(=O)(c1ccccc1)n1ccc2ccccc21	139*	99	1	i	-1	-41	126	102	99
O=C(CCN1CCOCC1)N1CCc2c([nH]c3ccccc23)C1c1cccc(Cl)c1 (stereo unspecified)	142*	94	6	i	.	-41	172*	110	87
Oc1ccc2ccccc2c1CNc1cnc2ccccc2c1	146*	97	3	i	0.59	-58	133*	99	104
CCC(=O)NCCSc1c[nH]c2ccccc12	145*	97	4	i	.	-47	141*	105	108
Cc1ccc(CC(=O)Nc2nc3c(s2)CCCC3)cc1	141*	101	-6	i	.	-49	137*	103	114
O=C(Nc1ccccc1N1CCCC1)c1cc2ccccc2o1	152*	123	-25	.	0.11	-60	140*	124*	134*
Nc1ccc(C2=Nc3cccc4cccc(c34)N2)cc1	158*	105	-6	.	-1.2	-71	163*	108	108
O=C(CN1CCNCC1)Nc1ccc(Oc2ccccc2)cc1	141*	96	4	i	-0.24	-51	139*	111	106
Cc1ccc(C(=O)Nc2nccs2)cc1	144*	106	-6	i	-0.36	-54	165*	118	128*
O=C(Nc1ccc(-c2csc(-c3ccccc3)n2)cc1)c1ccccc1	82	105	-5	i	.	23	.	.	.
COc1ccc(NC(=O)CSc2nc3c(c(=O)n2-c2ccccc2)SCC3)c(OC)c1	105	104	-6	.	0.83	-1	.	.	.
N#Cc1c(SCC(N)=O)nc2c(c1-c1ccc(OCc3ccccc3)cc1)CCCC2	104	99	0	.	-1.8	-3	.	.	.
CCOC(=O)c1cccnc1SCc1cc(=O)n2ccccc2n1	138*	98	2	i	.	-40	129	103	96
CCC(=O)N(Cc1cc(=O)[nH]c2ccccc12)c1cccc(C)c1	142*	103	-3	i	-0.019	-48	124	101	96
COc1ccccc1-c1nnc(Nc2nc3c(OC)cccc3s2)o1	142*	127	-31	i	4.1*	-45	110	137*	141*
CN(C)S(=O)(=O)c1ccc(-c2csc(N/N=C/c3ccc(O)cc3)n2)cc1	.	.	.	i	0.032	.	.	.	.
COc1cccc2cc(/C(C)=N/Nc3nc(-c4cc(C)ccc4C)cs3)c(=O)oc12	94	104	-4	i	.	13	.	.	.
N#C/C(=C\Nc1ccc2cn[nH]c2c1)c1nc(-c2ccc(Cl)cc2)cs1	148*	91	8	.	0.37	-56	115	99	90
COc1cccc(-n2c(Cn3nc(C(F)(F)F)cc3C)n[nH]c2=S)c1	103	98	3	i	-0.0068	-3	.	.	.
O=C(Nc1ccccc1N1CCN(C(=O)c2ccccc2)CC1)c1cccc(Cl)c1	.	.	.	i	-0.055	.	.	.	.
Cc1ccc(-n2nnc(-c3cc4ccccc4n3C)n2)cc1	.	108	-7	i	1.2	.	.	.	.
O=C(/C(=C(\[O-])c1ccccc1)[n+]1ccc2ccccc2c1)c1ccccc1	138*	103	-4	i	0.031	-44	151*	112	109
COC(=O)c1sccc1NC(=O)c1cc2c(s1)CCCC2	170*	109	-11	.	0.51	-79	146*	110	109
SMILES	STAT3 act-1	STAT1 act-1	STAT1 inh	HSV replic up	Cl transport mod	STAT3 blocker	STAT3 act-2	NFkB act 2	STAT1 act-2
Oc1ccccc1-c1cc(-c2ccccc2)no1	162*	108	-9	i	-0.074	-63	175*	124*	100
COCc1cc(C)nc2sc(C(=O)NN)c(-n3cccc3)c12	137*	97	5	i	-1.3	-37	139*	118	101
O=C(COC(=O)c1cc([N+](=O)[O-])ccc1NCCO)c1ccc(Cl)cc1	102	94	7	i	-1.5	-7	.	.	.
Cc1cccc(C(=O)NCC(=O)OCC(=O)c2cc(C)n(CC3CCCO3)c2C)c1 (stereo unspecified)	101	105	-6	i	-0.41	-1	.	.	.
Cc1ccc(S(=O)(=O)Nc2cc(C(C(=O)OC(C)C)C(=O)C(F)(F)F)c(O)c3ccccc23)c(C)c1 (stereo unspecified)	138*	102	-3	?	-1.7	-45	110	102	102
Cc1cnc(NC(=O)c2c(O)c3cccc4c3n(c2=O)CCC4)s1	165*	102	-2	i	-0.59	-72	149*	101	102
Cc1ccccc1NC(=S)NCc1ccccc1	101	85	17	i	-0.79	-3	.	.	.
O=C(c1csc2c1CCCC2)N1CCN(c2cccc(C(F)(F)F)c2)CC1	97	98	3	i	0.52	8	.	.	.
CC(C)c1ccc(C2NC(=O)CCC2[N+](=O)[O-])cc1 (stereo unspecified)	104	101	-3	i	0.46	0	.	.	.
O=C(NCC1CCCO1)c1ccc(COc2ccc(F)cc2)o1 (stereo unspecified)	138*	119	-21	i	-0.29	-44	99	103	98
CN(C)C(=O)N1CCC(C(=O)NCc2cccs2)CC1	145*	98	1	i	1.3	-49	95	102	100
O=c1c(Cl)c(N/N=C/c2ccc(Br)cc2)cnn1-c1ccccc1	150*	110	-11	.	-0.93	-55	126	101	102
O=[N+]([O-])c1cc(S(=O)(=O)C(F)(F)F)ccc1Sc1nc2ccccc2s1	106	102	-2	i	2.3	-8	.	.	.
C/C(CC(=O)Nc1ccc2c(c1)OCO2)=N\NC(=O)C(c1ccccc1)c1ccccc1	84	93	7	i	0.19	20	.	.	.
CSc1nsc(/C=C/Nc2ccc(C)cc2)c1C#N	137*	103	0	i	-0.93	-45	136*	105	108
CN(c1ccccc1)S(=O)(=O)c1ccc(C(=O)NCc2ccccn2)cc1	94	104	-4	i	-0.31	7	.	.	.
CN(C)S(=O)(=O)c1ccc(C(=O)Nc2nnc(-c3ccco3)o2)cc1	112	107	-8	i	-0.18	-11	.	.	.
